In the library only some 8.9% were active in any assay of this set; here they are far more common.
Dynein cargo inh = inhibitors of GR-EGFP nuclear translocation, primary screen, dynein cargo transport inhibitor project, imaging, high-content, 3617.4 mouse cells | actives 0.47% (n = 220,000) | z-score, hits read low | test concentration mostly 20 µM; stimulated with dexamethasone, 1 µM; active compounds read low | AID 1381, 2008;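 active = plate z-score of nuclear minus cytoplasmic receptor signal below a set negative limit, without overly bright fluorescence or cell loss, cut at about -3.5 in these data, passing the limit was not always enough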;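 note: z-score of nuclear minus cytoplasmic ring GR-EGFP intensity difference per well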
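medium = tetracycline-free induction medium containing charcoal-stripped FBS | probe or stimulus = dexamethasone, 1.0 µM final | timing = 48 h induction, then 1 h compound, then 30 min agonist, 37 °C | detection = automated 10x imaging of fixed Hoechst-stained cells | read-out basis = nuclear versus cytoplasmic GR-EGFP signal, averaged per well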
MT stabilizer = microtubule stabilizers in HeLa cells, primary screen, imaging, high-content imaging | HeLa tubulin immunostaining HCS, 24 h; share of cells brighter than vehicle mean+2SD | % tubulin-high responders, % at 10 µM | actives 0.83% (n = 200,000);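 active = plate Z-score above 3 for both tubulin-high and condensed-nucleus cell shares, with cell loss under 80%, at 10 µM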;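 note: anti alpha tubulin signal scored within the nucleus-defined area of each cell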
bCat nuc transl = modulators of beta-catenin nuclear translocation, primary screen, imaging, HeLa cells, immunofluorescence, high-content; nuclear translocation activity, % at 5 µM; actives 0.3% (n = 190,000); AID 1665, 2009;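 active = nuclear translocation activity above 50% at 5 µM, with a well cell count of 50 or more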;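 note: per-cell ratio of nuclear to cytoplasmic median beta-catenin stain intensity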
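Read-out: Nuclear/cytoplasmic beta-catenin signal ratio, % activation | Assay system: Human HeLa cell line | Times: 24 h compound exposure at 37°C, 5% CO2 | Signal: Fluorescence imaging of beta-catenin antibody stain plus DAPI | Dosing: 5 µM primary, 0.02–20 µM confirmation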
Lmaj promast = Leishmania major promastigote growth inhibition, primary screen; Leishmania major promastigotes, resazurin fluorescence viability; inhibition, % at 10 µM; actives 9% (n = 200,000); AID 1063, 2008; in the data active = inhibition above about 50%;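 note: promastigotes grown with compound for 44 hours at 28 °C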
HSV augment = enhancers of HSV replication in host cells, fold increase, host cell viability. actives 0.005% (n = 220,000). HSV replication augmentation in cells. maximum fold increase; in the data active = maximum fold increase above about 1.5; tested in PC3 cells
Of the large screens only hits and unclear results are named; the others gave an inactive call.

CCOC(=O)CNCCC(=O)c1ccc(Br)cc1	Lmaj promast 63.5
C=CCN(CC=C)CC(O)CN(c1cc([N+](=O)[O-])ccc1OC)S(=O)(=O)c1ccccc1 (stereo not given)	Lmaj promast 64
CNC(=S)N(CCc1c(C)[nH]c2ccc(OC)cc12)Cc1cccnc1	none
CCN(CC)c1ccc(C(=O)NNC(=O)CCl)cc1	none
CCCCN(C)C(=O)C(Cc1ccccc1)NS(=O)(=O)c1ccc2c(c1)c(=O)n(C)c(=O)n2C (stereo not given)	none (no result: bCat nuc transl)
CCn1ccnc1CN(C)Cc1cn(-c2ccc(C)cc2)nc1-c1cccc(C)c1	Lmaj promast 78
O=C1CC(c2ccccc2)Cc2nc(NCc3ccco3)ncc21 (stereo not given)	none (no result: HSV augment)
Clc1ccc(Cn2c(/C=C/c3ccco3)nc3ccccc32)cc1	Lmaj promast 50
Cc1ccc(C)c(NC(=S)NCCc2c[nH]c3ccccc23)c1	none (no result: MT stabilizer, Lmaj promast)
CC(C(=O)N1CCOCC1)N1C(=O)C2C3CC(C(Br)C3Br)C2C1=O (stereo not given)	none
Cc1cc(NC(=O)c2cc(C3CC3)on2)n(-c2ccccc2)n1	none
Cc1cccc[n+]1CC(=O)/C=C1\N(C)c2ccccc2C1(C)C	Lmaj promast 84.4
O=C(c1ccccc1)C1CN(Cc2ccccc2)CCC1(O)c1ccccc1 (stereo not given)	Lmaj promast 62
CC(C(=O)Nc1cccnc1)c1ccc([N+](=O)[O-])cc1 (stereo not given)	none
COc1cccc(OCCCCCN2CCOCC2)c1	Lmaj promast 99
Cc1nnc(SCC(=O)NNC(=O)c2ccccc2)n1-c1ccccc1	Lmaj promast 66
CCN(CC)S(=O)(=O)c1cccc(-c2nnc(SCC(=O)c3ccc(Cl)s3)n2C)c1	Lmaj promast 78
COc1ccc(-c2nnc(NC(=O)c3ccc(F)cc3)o2)cc1	Lmaj promast 98 (no result: HSV augment)
O=[N+]([O-])c1cc(CN2CCOCC2)c2cccnc2c1O	none
CCNC(=O)C(C)Sc1ccc(Cl)cc1 (stereo not given)	none (no result: bCat nuc transl)
Cc1ccc(C(=O)c2cc([N+](=O)[O-])ccc2N2CCN(C)CC2)cc1	MT stabilizer 41, bCat nuc transl 71
Cc1nc2ccccc2n1CC(=O)NN	none
Cc1cc(Cl)c(S(=O)(=O)NC(C)C)cc1OCC(N)=O	none
COC(=O)c1cccc(Nc2nc(-c3cccnc3)nc3ccccc23)c1	none (no result: MT stabilizer, Lmaj promast)
CCC(OC(=O)c1cccs1)C(=O)NC1CCCCC1 (stereo not given)	none
COc1ccccc1N1CCN(C(=O)/C=C/c2ccc(C)cc2)CC1	Lmaj promast 54.5
CCc1cc2c(=O)c(-c3nc4ccccc4n3C)c(COCC(=O)O)oc2cc1O	none
COCCN(CCOC)S(=O)(=O)c1ccc(C(=O)Nc2nc(-c3ccncc3)cs2)cc1	Lmaj promast 85
COc1ccc(-c2nn(-c3ccccc3)cc2C(=O)O)cc1	none
Cc1nccc(-c2ccc3c(c2)OCO3)n1	none
COc1ccc(NS(=O)(=O)c2cccc(N3CC(O)=C(c4ccccc4)C3=N)c2)cc1	none
CCCC(=O)OC(C(=O)Nc1cc(C(F)(F)F)ccc1Cl)c1ccccc1 (stereo not given)	Lmaj promast 89.5 (no result: bCat nuc transl)
O=S(=O)(Nc1nc2ccccc2nc1N1CCc2ccccc2C1)c1ccc(Cl)cc1	Lmaj promast 57
COC(=O)C(C(=O)OC)C(C[N+](=O)[O-])c1ccc(OC)c(OC)c1 (stereo not given)	Lmaj promast 99.9
O=C(NC(=S)Nc1cccc(CO)c1)c1ccc(-c2ccccc2)cc1	Lmaj promast 56.8
CCN(CC(=O)Nc1ccccc1-c1ccccc1)Cc1nc2ccccc2c(=O)[nH]1	MT stabilizer 24.9
CSc1ccc(/C=C/C(=O)c2ccc(NC(C)=O)cc2)cc1	Lmaj promast 57
O=C1C(Nc2ccc(O)cc2)=C/C(=N/S(=O)(=O)c2cccs2)c2ccccc21	Lmaj promast 100
COc1ccc(/C=C/C(=O)c2ccc(Cl)s2)cc1O	Dynein cargo inh -3.8, Lmaj promast 92 (no result: bCat nuc transl)
Cc1nc([N+](=O)[O-])c(Sc2nc3ccccc3[nH]2)n1Cc1ccccc1	Lmaj promast 99
CC1CCCN(CC(=O)Nc2ccc(S(=O)(=O)N3CCCCCC3)cc2)C1 (stereo not given)	Lmaj promast 84
Nc1nnn(CC(=O)N/N=C/c2ccco2)n1	none (no result: MT stabilizer, Lmaj promast)
CC1CC(C)CN(C(=O)Cn2c(-c3nonc3N)nc3ccccc32)C1 (stereo not given)	none
Brc1ccccc1OCCCN1CCCCCC1	Lmaj promast 90
COc1ccc(CCN(C)C(=O)C2CCN(Cc3ccccc3)CC2)cc1OC	none
CCOC(=O)N1CCN(c2c(N3CCN(c4cccc(C(F)(F)F)c4)CC3)c(=O)c2=O)CC1	none
COc1ccc(CCNC(=O)CSc2nc(O)c(CC(C)C)c(=O)[nH]2)cc1OC	none
O=C1CN=CN=CN1c1ccc(Cl)cc1Cl	none (no result: bCat nuc transl, HSV augment)
COc1ccc(Sc2nc(-c3ccccn3)ncc2OC)cc1	Lmaj promast 100.5
CC(=O)NS(=O)(=O)c1ccc(N=c2ssc3c2-c2cc(C)c(C)cc2NC3(C)C)cc1	none
CC(C)C[C@H](NC(=O)c1nc[nH]c1C(=O)NC1CCN(C(=O)OC(C)(C)C)CC1)C(=O)OCc1ccccc1	Lmaj promast 51
CC1CCN(C(=S)Nc2ccc(F)cc2)CC1	none
C(=C\c1nc(N2CCCCCC2)c2ccccc2n1)/c1ccccc1	Lmaj promast 86
O=c1[nH][nH]c(-c2ccccc2O)c1C(C[N+](=O)[O-])c1ccccc1 (stereo not given)	Lmaj promast 98
Cc1ccc2c(CN3CCN(C(=O)c4ccco4)CC3)cc(=O)oc2c1C	none
CC(C)c1ccccc1OCCNC(=O)c1cncc(Br)c1	none
COc1ccc(C(=O)NC(C(=O)NCCc2ccc3c(c2)OCCO3)C(C)C)cc1 (stereo not given)	none
COc1ccccc1CNCC(O)Cn1c2ccccc2c2ccccc21 (stereo not given)	Lmaj promast 100
CNC(=O)c1ccccc1NC(=O)c1cccc(S(=O)(=O)N2CCC(C)CC2)c1	none
CN(c1ccccc1)S(=O)(=O)c1ccc(Cl)nc1	none
CN1C(N)=NC(=O)/C1=C/c1ccccc1F	none
Cc1[nH]c2ccccc2c1/C=N/NC(=O)CNC(=O)c1cccs1	none (no result: MT stabilizer, Lmaj promast)
Cc1ccc2c(c1)c1c(n2CC2COC(C)(C)O2)C(=O)CCC1 (stereo not given)	none

Source: PubChem BioAssay (several laboratories)
